Published values collected from several papers.
Each line is one published result; the experiments were not run side by side.

CN1CCCCC1Cn1cc(C(=O)c2cc([N+](=O)[O-])ccc2I)c2ccccc21 (racemic)  Tmax (mouse, brain; intravenous, 25 mg/kg): 15 min
Cc1ncc2n1-c1ccc(Cl)cc1C(c1ccccc1F)=NC2  Cmax (human, plasma; oral, 2 mg): 10.3 ng/mL
COc1ccc2c(c1)[C@]13CCCC[C@@H]1[C@H](C2)N(C)CC3  efflux ratio (Caco-2; 10 µM, pH 6.5): 2
CC[C@H](C)[C@H](NC(=O)[C@H](CC(C)C)NC(=O)[C@H](Cc1c[nH]c2ccccc12)NC(=O)[C@H](CCC(N)=O)NC(=O)[C@@H](NC(=O)[C@H](Cc1ccccc1)NC(=O)[C@H](C)NC(=O)[C@H](CCCCNC(=O)COCCOCCNC(=O)COCCOCCNC(=O)CC[C@H](NC(=O)CCCCCCCCCCCCCCCCCCC(=O)O)C(=O)O)NC(=O)[C@H](CCC(N)=O)NC(=O)[C@H](C)NC(=O)[C@@H](NC(=O)[C@H](CCCCN)NC(=O)[C@H](CC(=O)O)NC(=O)[C@H](CC(C)C)NC(=O)C(C)(C)NC(=O)[C@@H](NC(=O)[C@H](CO)NC(=O)[C@H](Cc1ccc(O)cc1)NC(=O)[C@H](CC(=O)O)NC(=O)[C@H](CO)NC(=O)[C@@H](NC(=O)[C@H](Cc1ccccc1)NC(=O)[C@@H](NC(=O)CNC(=O)[C@H](CCC(=O)O)NC(=O)C(C)(C)NC(=O)[C@@H](N)Cc1ccc(O)cc1)[C@@H](C)O)[C@@H](C)O)[C@@H](C)CC)[C@@H](C)CC)C(C)C)C(=O)N[C@@H](C)C(=O)NCC(=O)NCC(=O)N1CCC[C@H]1C(=O)N[C@@H](CO)C(=O)N[C@@H](CO)C(=O)NCC(=O)N[C@@H](C)C(=O)N1CCC[C@H]1C(=O)N1CCC[C@H]1C(=O)N1CCC[C@H]1C(=O)N[C@@H](CO)C(N)=O  Cmax (human, plasma; subcutaneous, 1.5 mg, multiple doses, healthy volunteers): 198 ng/mL
N=C(N)NCCC[C@@H](NC(=O)[C@@H](N)Cc1ccccc1)C(=O)N[C@@H](Cc1ccccc1)C(=O)N[C@@H](CCCCN)C(N)=O  Cmax (human, plasma; subcutaneous, 25 mg, patients): 973 ng/mL
O=C(NCc1ccc(F)cc1)c1cccc(Nc2ccc(-c3ccccc3)nn2)c1  CC50 (FRT; cell growth or viability, MTS; 48 h): > 100 µM
N=c1c2c(-c3ccccc3)c(-c3ccccc3)n(Cc3ccccc3)c2ncn1[C@H]1CC[C@H](O)CC1  bioavailability (male cynomolgus monkey, plasma; oral, 1 mg/kg, single dose): > 80%
CCOC(=O)c1c(NCc2ccc(SC)cc2)c2cccc(C)c2[nH]c1=O  CC50 (FRT; cell growth or viability, MTS; 48 h): 91.6 µM
c1cc([C@H]2CC[C@]3(CC2)OO[C@]2(O3)C3CC4CC(C3)CC2C4)ccc1OCCN1CCOCC1  Cmax (human, plasma; oral, 1200 mg, patients): 1500 ng/mL
